pIC50, pKi: −log10 of the molar value. The source made the active and inactive calls. The calls are words filed in the database; no cut-off is given here.

The target of one assay is Neuraminidase (Influenza A virus, UniProt B4URF0). Kind of assay: Inhibition of influenza A virus neuraminidase.
Assay [1] concerns the target Neuraminidase (Influenza A virus (strain A/Brevig Mission/1/1918 H1N1) (Influenza Avirus (strain A/South Carolina/1/1918 H1N1)), UniProt Q9IGQ6). Nature of the assay: Inhibition of Influenza A virus (A/Brevig Mission/1/1918(H1N1)) recombinant soluble neuraminidase using 2'-4(methylumbelliferyl)-alpha-D-N-acetylneuraminic acid substrate by fluorimetric assay. Summed up: (§1)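 Recombinant soluble neuraminidase (400 ng/mL final) in 50 mM Tris, 5 mM CaCl2, 200 mM NaCl, pH 7.5, was mixed with a range of inhibitor concentrations and 2'-4-methylumbelliferyl substrate (200 µM final, 1.5% total DMSO). Fluorescence (ex 365 nm, em 445 nm) was followed over 5 min, and IC50 was taken from the full dose–response curve.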

The target in assay [2] is Neuraminidase (Influenza A virus (strain A/Brevig Mission/1/1918 H1N1) (Influenza Avirus (strain A/South Carolina/1/1918 H1N1))) (UniProt Q9IGQ6). Nature of the assay: Competitive inhibition of Influenza A virus (A/Brevig Mission/1/1918(H1N1)) recombinant soluble neuraminidase at 3.75 to 15 nM using 2'-4(methylumbelliferyl)-alpha-D-N-acetylneuraminic acid substrate by fluorimetric based Michaelis-Menten equation analysis. Summed up: (§2)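 For kinetics, substrate working solution was serially diluted in assay buffer (50 mM Tris, 5 mM CaCl2, 200 mM NaCl, pH 7.5) containing 4% DMSO. Recombinant soluble neuraminidase reaction progress was followed fluorimetrically (ex 365, em 445 nm) for 10 min at several substrate and inhibitor concentrations to derive Ki.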

In assay [3] the test system is Influenza A virus. Nature of the assay: Antiviral activity against NP40-inactivated Influenza A virus (A/Brisbane/59/2007(H1N1)) preincubated with virus for 2 hrs by viral hemagglutinination titter assay. It is filed as functional, organism-based. A digest of the protocol:
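The virus assay used 0.2% NP40-inactivated virus, diluted to match the activity of 1000 ng/mL recombinant enzyme stock, with inhibitor preincubation lengthened to 2 h at room temperature before the 4-methylumbelliferyl substrate was added. Reaction was in pH 7.5 Tris/CaCl2/NaCl buffer, with fluorescence read at ex 365/em 445 nm. IC50 came from dose–response.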

Assay [4] has as its target Neuraminidase (Influenza A virus (strain A/Brevig Mission/1/1918 H1N1) (Influenza Avirus (strain A/South Carolina/1/1918 H1N1))) (UniProt Q9IGQ6). Kind of assay: Competitive inhibition of Influenza A virus (A/Brevig Mission/1/1918(H1N1)) recombinant soluble neuraminidase at 3.75 to 15 nM using 2'-4(methylumbelliferyl)-alpha-D-N-acetylneuraminic acid substrate by fluorimetric based Lineweaver-Burk plot analysis. A digest of the protocol: as §2

Assay [5] has the same target. Kind of assay: Inhibition of Influenza A virus (A/Brevig Mission/1/1918(H1N1)) recombinant neuraminidase by dose responsive study. A digest of the protocol:
as §1

Assay [6] deals with Influenza A virus. Nature of the assay: Antiviral activity against NP40-inactivated Influenza A virus (A/Brisbane/59/2007(H1N1)) preincubated with virus for 10 mins by viral hemagglutinination titter assay. It is filed as functional, organism-based. A digest of the protocol:
(§3)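 Inhibitor dilutions were incubated for 10 min at room temperature with 0.2% NP40-inactivated virus, diluted to match the activity of 1000 ng/mL recombinant enzyme stock. The 4-methylumbelliferyl sialic acid substrate was then added in Tris/CaCl2/NaCl buffer, pH 7.5. Neuraminidase activity was read fluorimetrically (ex 365, em 445 nm), and IC50 was taken from the dose–response curve.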

In assay [7] the target is Neuraminidase (Influenza A virus) (UniProt B4URF0). Kind of assay: Inhibition of NP40-inactivated Influenza A virus (A/Brisbane/59/2007(H1N1)) neuraminidase after 10 mins by dose responsive study. Summed up: as §3
Assay [8] has as its target Neuraminidase (Influenza A virus (strain A/Brevig Mission/1/1918 H1N1) (Influenza Avirus (strain A/South Carolina/1/1918 H1N1))) (UniProt Q9IGQ6). Kind of assay: Competitive inhibition of Influenza A virus (A/Brevig Mission/1/1918(H1N1)) recombinant soluble neuraminidase at 0.7 to 3 nM using 2'-4(methylumbelliferyl)-alpha-D-N-acetylneuraminic acid substrate by fluorimetric based Michaelis-Menten equation analysis. Summed up:
as §2

The target is the same in assay [9]. Kind of assay: Competitive inhibition of Influenza A virus (A/Brevig Mission/1/1918(H1N1)) recombinant soluble neuraminidase at 0.7 to 3 nM using 2'-4(methylumbelliferyl)-alpha-D-N-acetylneuraminic acid substrate by fluorimetric based Lineweaver-Burk plot analysis. A digest of the protocol: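 Recombinant soluble neuraminidase (1000 ng/mL stock, 400 ng/mL in well) in 50 mM Tris pH 7.5, 200 mM NaCl, 5 mM CaCl2. The 4-methylumbelliferyl sialic acid substrate working solution was serially diluted in buffer with 4% DMSO. Reaction progress was read by fluorescence (ex 365, em 445 nm) over 10 min across several substrate and inhibitor concentrations. Substrate-only controls were run.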

Chain of Neuraminidase (Influenza A virus (strain A/Brevig Mission/1/1918 H1N1) (Influenza Avirus (strain A/South Carolina/1/1918 H1N1))) (Q9IGQ6 whole entry): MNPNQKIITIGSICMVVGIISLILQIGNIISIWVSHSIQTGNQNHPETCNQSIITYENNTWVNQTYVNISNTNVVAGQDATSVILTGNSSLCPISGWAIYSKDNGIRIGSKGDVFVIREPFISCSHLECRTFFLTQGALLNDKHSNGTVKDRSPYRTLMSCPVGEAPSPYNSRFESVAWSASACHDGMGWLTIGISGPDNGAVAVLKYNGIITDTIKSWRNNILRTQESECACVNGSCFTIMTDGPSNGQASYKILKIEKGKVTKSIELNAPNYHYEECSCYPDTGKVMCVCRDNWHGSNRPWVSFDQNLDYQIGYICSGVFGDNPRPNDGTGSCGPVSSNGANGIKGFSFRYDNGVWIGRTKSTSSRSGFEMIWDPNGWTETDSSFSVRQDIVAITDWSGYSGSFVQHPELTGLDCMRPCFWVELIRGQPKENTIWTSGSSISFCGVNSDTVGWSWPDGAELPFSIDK
Chain of Neuraminidase (Influenza A virus (strain A/Brevig Mission/1/1918 H1N1) (Influenza Avirus (strain A/South Carolina/1/1918 H1N1)), UniProt Q9IGQ6) (Q9IGQ6 whole entry): as above
Chain of Neuraminidase (Influenza A virus) (B4URF0 as listed by the source): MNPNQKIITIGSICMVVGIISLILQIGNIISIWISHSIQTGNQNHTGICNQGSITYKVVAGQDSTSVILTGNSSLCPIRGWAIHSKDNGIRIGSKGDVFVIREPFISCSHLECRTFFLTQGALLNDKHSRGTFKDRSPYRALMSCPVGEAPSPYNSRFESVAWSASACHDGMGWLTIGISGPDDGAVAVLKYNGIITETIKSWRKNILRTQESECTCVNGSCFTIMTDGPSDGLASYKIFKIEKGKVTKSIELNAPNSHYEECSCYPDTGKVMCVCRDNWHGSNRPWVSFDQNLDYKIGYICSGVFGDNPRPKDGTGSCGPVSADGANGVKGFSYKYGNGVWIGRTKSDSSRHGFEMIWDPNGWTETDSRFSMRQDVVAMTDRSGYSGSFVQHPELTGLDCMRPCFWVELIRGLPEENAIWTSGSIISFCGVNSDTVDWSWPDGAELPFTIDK
Chain of Neuraminidase (B4URF0 whole entry): as the sequence (B4URF0 as listed by the source) above

With `CCOC(=O)C1=C[C@@H](OC(CC)CC)[C@H](NC(C)=O)[C@@H](N)C1` [OSELTAMIVIR], at Neuraminidase, the pIC50 is 9.00.
For the compound `N=C(N)N[C@H]1CC[C@@](O)(C(=O)O)C1`, the pIC50 in [1] was 2.40.
At Neuraminidase, `CCOC(=O)C1=C[C@@H](OC(CC)CC)[C@H](NC(C)=O)[C@@H](NC(=N)N)C1` showed a pIC50 of 9.30.
For `CCC(CC)[C@H](NC(C)=O)[C@@H]1[C@H](O)[C@@H](C(=O)O)C[C@H]1N`, the inhibition entry in [2] and in assay [4] was “Active” throughout. Further, the pIC50 is 8.66 in the assay with Influenza A virus [3], 8.14 in the assay with Influenza A virus [6] and 7.75 in [1]. Besides, the inhibition result in assay [5] and in assay [7] was “Dose-dependent effect” each time. Moreover, the pKi in [1] is 8.12.
On to `CCC(CC)[C@H](NC(C)=O)[C@@H]1[C@H](O)[C@@H](C(=O)O)C[C@H]1NC(=N)N` [PERAMIVIR ANHYDROUS], for which the inhibition entry in assay [8] and in assay [9] was “Active” in each case. Also, the inhibition entry in assay [5] and in assay [7] was “Dose-dependent effect” each time. For the same compound, the pIC50 in the assay with Influenza A virus [6] is 9.07; in assay [1], 8.47. For the same compound, in [1], the pKi is 9.08.
On to `N[C@H]1CC[C@@](O)(C(=O)O)C1`, for which the pIC50 in assay [1] is 1.43.

By pIC50 is commonly meant the IC50 on a negative log10 scale, so that one unit is a factor of ten. The term pKi denotes −log10 of the Ki, conventionally taken in molar units.
